Measured values gathered from unrelated publications.
Target: Glycogen synthase kinase-3 alpha (GSK3A, Homo sapiens, UniProt P49840)

Cn1cnc(Br)c1C1=CN(c2ncnc3[nH]cnc23)CCS1 — inhibition (enzyme activity; inhibitor; radiometric; 50 nM): 14.8%
Cc1ccc(NC(=O)c2ccc(CN3CCN(C)CC3)cc2)cc1Nc1nccc(-c2cccnc2)n1 — activity vs control (enzyme activity; inhibitor; 0.5 µM): 100%
Nc1c(C(=O)NCc2ccc(C(=O)NCCCC3CCCCC3)cc2)cnn1-c1ccccc1 — remaining binding (cell-free assay; competition with immobilised ligand; 0.1 µM): 100%
COc1cc2ncnc(Nc3ccc(Oc4ccccc4)cc3C)c2cc1OC — inhibition (enzyme activity; inhibitor; 1 µM): 4%
Cc1cnc(NC2CCOCC2)nc1-n1cnc(C(=O)NC(CN)c2cc(F)cc(Cl)c2)c1 (stereo not drawn) — remaining activity (enzyme activity; inhibitor; radiometric; 1 µM): 8%
CS(=O)(=O)N1CCCC(NC(=O)[C@H](CCC2CCCCC2)NC(=O)c2ccc(CNc3ncnc4c3nnn4-c3ccccc3)cc2)C1 (stereo partly drawn) — remaining binding (cell-free assay; competition with immobilised ligand; 0.1 µM): 100%
O=C1NC(=O)c2cc(Nc3ccc(F)cc3)c(Nc3ccc(F)cc3)cc21 — remaining signal (cell-free assay; inhibitor; 0.5 µM): 88.2%
O=C(N[C@H]1CCCCC/C=C\C2C[C@@]2(C(=O)O)NC(=O)[C@@H]2C[C@@H](Oc3ccncc3)CN2C1=O)OC1CCCC1 (stereo partly drawn) — remaining binding (cell-free assay; competition with immobilised ligand; 1 µM): 100%
C=CC(=O)Nc1cc(Nc2nccc(Nc3cc(Cl)c(F)cc3C(C)(C)O)n2)c(OC)cc1N1CC[C@@H](N(C)C)C1 — inhibition (enzyme activity; inhibitor; 1 µM): 0%
Cc1ccc(Nc2nccc(N(C)c3ccc4c(C)n(C)nc4c3)n2)cc1S(N)(=O)=O — inhibition (enzyme activity; inhibitor; 0.3 µM): -12%
COc1cccc2c(NCc3ccccc3)nc(-n3c(N)nc4ccccc43)nc12 — inhibition (target engagement in cells; inhibitor; chemoproteomics; 20 mM): 2%
COc1cc2ncnc(Nc3ccc(F)c(Cl)c3)c2cc1OCCCN1CCOCC1 — remaining signal (cell-free assay; 0.5 µM): 99.7%
CC(C)(C)c1nc2c(s1)c1nc(N)ncc1c1ccc(NS(=O)(=O)c3c(F)cccc3F)c(F)c12 — remaining activity (enzyme activity; inhibitor; radiometric; 1 µM): 88%
O=C(Nc1cnn(-c2csc(C(=O)NC3COC3)c2)c1)Nc1c(F)cccc1Cl — remaining activity (enzyme activity; inhibitor; 5 µM): 93.5%
CNC(=O)c1cc(Oc2ccc(NC(=O)Nc3ccc(Cl)c(C(F)(F)F)c3)cc2)ccn1 — remaining signal (cell-free assay; 0.5 µM): 103%
CN1CC(Oc2cnc(C#N)cc2-c2ccn3nc(NC(=O)C4CC4)cc3c2)C1 — inhibition (enzyme activity; inhibitor; 1 µM): -14%
CO[C@@H](C)c1c(Nc2ccc([C@@H](N(C)C(=O)C3CCS(=O)(=O)CC3)C(F)(F)F)cc2)cnc2cc(Cl)nn12 — remaining binding (cell-free assay; competition with immobilised ligand; 1 µM): 94%
CCN(CC)CCNC(=O)c1c(C)[nH]c(/C=C2\C(=O)Nc3ccc(F)cc32)c1C — inhibition (enzyme activity; inhibitor; 10 µM): 36%
O=S(=O)(Nc1cc(Sc2ncn[nH]2)c(O)c2ccccc12)c1ccc(-c2ccccc2)cc1 — remaining activity (enzyme activity; inhibitor; 1 µM): ≥ 75%
C[C@@H]1CN(c2cc(-c3n[nH]c4ccc(OC5(C)CC5)cc34)ncn2)C[C@H](C)O1 — remaining binding (cell-free assay; competition with immobilised ligand; 0.1 µM): 100%
Cc1ccc(C(=O)NCc2ccsc2)cc1C#Cc1cn(C(C)C)c2ncnc(N)c12 — activity vs control (enzyme activity; inhibitor; 1 µM): 91%
Cc1cc(-n2nc(Cc3cc(F)cc(C(F)(F)F)c3)nc2C)ccc1C(N)=O — remaining binding (cell-free assay; competition with immobilised ligand; 1 µM): 97%
Nc1ncnc2occ(-c3ccc(NC(=O)Nc4cc(C(F)(F)F)ccc4F)cc3)c12 — remaining activity (enzyme activity; inhibitor; 20 µM): 17%
CN([C@@H]1CCc2c(CC(=O)O)c3cc(S(C)(=O)=O)ccc3n2C1)S(=O)(=O)c1ccc(F)cc1 — remaining binding (cell-free assay; competition with immobilised ligand; 1 µM): 100%
Cc1cc(NC(=O)c2cccc3cc(-c4cccc5[nH]nc(N)c45)ccc23)ccc1F — activity vs control (enzyme activity; inhibitor; 0.1 µM): 121%
CNC(=O)Nc1ccc2c(c1)CC[C@@]21OC(=O)N(CC(=O)N(Cc2ccc(F)cc2)[C@@H](C)C(F)(F)F)C1=O — remaining binding (cell-free assay; competition with immobilised ligand; 1 µM): 99%
CC(C)(O)[C@H]1CC[C@H](Nc2ccc3ncc(-c4cccc(C(F)(F)F)c4)n3n2)CC1 — remaining activity (enzyme activity; inhibitor; 1 µM): 90%
